Results on one molecule are retold here after ChEMBL document CHEMBL3526029, “Disposition and metabolism of GSK2251052 in humans: a novel boron-containing antibiotic” (Drug Metab Dispos, 2013).

Data set [1] is described as follows: Total drug recovery in healthy human at 1500 mg, iv infusion for 1 hr as single dose after 144 hrs. Format: ADME, organism-based. The following applies: in vivo, read-out: Drug recovery.
Data set [2] is described as follows: Drug recovery in healthy human urine at 1500 mg, iv infusion for 1 hr as single dose after 24 hrs. As to conditions: read-out: Drug recovery. Format: ADME, organism-based.
The nature of data set [3]: Drug recovery in healthy human feces at 1500 mg, iv infusion for 1 hr as single dose after 216 hrs. It is filed as ADME, organism-based. The following applies: faeces, read-out: Drug recovery.
Data set [4] in a line: Drug recovery in healthy human urine at 1500 mg, iv infusion for 1 hr as single dose after 72 hrs. It is filed as ADME, organism-based. The following applies: read-out: Drug recovery.
Data set [5] can be described thus: Drug metabolism in cynomolgus monkey kidney S9 fraction assessed as (S)-3-(3-(aminomethyl)-1-hydroxy-1,3-dihydrobenzo[c][1,2]oxaborol-7-yloxy)propanoicacid formation at 50 to 500 uM after 3 hrs by liquid scintillation counting in presence of NADPH regeneration system. It is filed as ADME, Macaca fascicularis. As to conditions: s9, 3 h.
Data set [6] is described as follows: Total drug recovery in healthy human at 1500 mg, iv infusion for 1 hr as single dose after 288 hrs. The following applies: in vivo, read-out: Drug recovery. It is filed as ADME, organism-based. The method in brief:
(§1)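 Six healthy adult males, fasted ≥10 h, got one 1500 mg [14C]GSK2251052 dose ([…], 0.56 MBq) as a constant-rate 1-h IV infusion in 0.9% NaCl. Urine was collected at 0–6, 6–12 and 12–24 h, then in 24-h blocks to 336 h; feces in 24-h blocks. Urine was counted directly by LSC; feces were homogenized and combusted in duplicate before LSC. Cumulative recovery is given as mean % of dose.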

Data set [7] relates to Blood. As to the kind of experiment: Half life in healthy human whole blood assessed as radioactivity at 1500 mg, iv infusion for 1 hr as single dose. Format: ADME, organism-based. The following applies: in vivo. In outline: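 Healthy men got a single 1500 mg [14C] dose by 1 h i.v. infusion. K2EDTA blood was sampled up to 336 h. Radioactivity in blood and plasma was measured by LSC, with AMS for plasma below LLQ. Parent and M3 were measured by LC/MS/MS (5–10,000 ng/ml range). Noncompartmental analysis used actual times, with t1/2 = ln2/λz and Tmax observed directly, timed from infusion start.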

A short description of data set [8]: Drug metabolism in cynomolgus monkey lung S9 fraction assessed as (S)-3-(3-(aminomethyl)-1-hydroxy-1,3-dihydrobenzo[c][1,2]oxaborol-7-yloxy)propanoicacid formation at 50 to 500 uM after 3 hrs by liquid scintillation counting in presence of NAD+. It is filed as ADME, Macaca fascicularis. As to conditions: s9, 3 h. The method in brief:
(§2)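 [14C]GSK2251052 was incubated in triplicate for 1 or 3 h at 37°C with 4 mg/ml S9 (monkey liver, lung or kidney; human liver), liver cytosol or liver microsomes and 7.5 mM NAD+. Buffer was pyrophosphate at pH 7.4, 8.4 or 8.8. Controls lacked cofactor or enzyme. Reactions were quenched with acetonitrile, counted by LSC, and pooled for radio-HPLC.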

Data set [9] has as its system Plasma. As to the kind of experiment: AUC (0 to t) in healthy human plasma assessed as radioactivity at 1500 mg, iv infusion for 1 hr as single dose. It is filed as ADME, organism-based. The following applies: in vivo. The method in brief: (§3)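 Six fasted healthy men received 1500 mg [14C]GSK2251052 as a 1-h i.v. infusion. Blood and plasma were sampled from predose to 336 h after infusion start. Radioactivity was counted by LSC; plasma below 870 ng eq/ml was reanalysed by accelerator MS, with predose background subtracted. Noncompartmental analysis used actual sampling times, linear-up/log-down trapezoids and CL = dose/AUC(0-∞).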

A short description of data set [10]: Drug recovery in healthy human urine at 1500 mg, iv infusion for 1 hr as single dose after 336 hrs. Format: ADME, organism-based. The following applies: read-out: Drug recovery.
Data set [11] in a line: Drug metabolism in cynomolgus monkey kidney S9 fraction assessed as (S)-3-(3-(aminomethyl)-1-hydroxy-1,3-dihydrobenzo[c][1,2]oxaborol-7-yloxy)propanoicacid formation at 50 to 500 uM after 3 hrs by liquid scintillation counting in presence of NAD+. Format: ADME, Macaca fascicularis. The following applies: s9, 3 h. In outline:
as §2

Data set [12] can be described thus: Drug recovery in healthy human urine at 1500 mg, iv infusion for 1 hr as single dose after 120 hrs. Format: ADME, organism-based. The following applies: read-out: Drug recovery.
A short description of data set [13]: Total drug recovery in healthy human at 1500 mg, iv infusion for 1 hr as single dose after 48 hrs. It is filed as ADME, organism-based. The following applies: in vivo, read-out: Drug recovery. In outline:
as §1

A short description of data set [14]: Total drug recovery in healthy human at 1500 mg, iv infusion for 1 hr as single dose after 216 hrs. It is filed as ADME, organism-based. As to conditions: in vivo, read-out: Drug recovery. The method in brief:
as §1

Data set [15] in a line: Drug metabolism in cynomolgus monkey liver S9 fraction assessed as (S)-3-(3-(aminomethyl)-1-hydroxy-1,3-dihydrobenzo[c][1,2]oxaborol-7-yloxy)propanoicacid formation at 50 to 500 uM after 3 hrs by liquid scintillation counting in presence of NADPH regeneration system. The following applies: s9, 3 h. It is filed as ADME, subcellular, Macaca fascicularis.
The test system of data set [16] is Homo sapiens. As to the kind of experiment: Toxicity in healthy human assessed as serious adverse events at 1500 mg, iv infusion for 1 hr as single dose. Format: organism-based. The following applies: in vivo. In outline: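 Single-center, open-label phase I study in six healthy adult males, fasted ≥10 h. Each got one 1500 mg [14C]GSK2251052 dose as a constant-rate 1-h IV infusion. Safety was monitored throughout, with follow-up for at least 336 h after dosing.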

Data set [17] can be described thus: Total drug recovery in healthy human at 1500 mg, iv infusion for 1 hr as single dose after 240 hrs. It is filed as ADME, organism-based. As to conditions: in vivo, read-out: Drug recovery. In outline: as §1
The nature of data set [18]: Drug metabolism in healthy human urine assessed as (S)-3-(3-(acetamidomethyl)-1-hydroxy-1,3-dihydrobenzo[c][1,2]oxaborol-7-yloxy)propanoicacid formation at 1500 mg, iv infusion for 1 hr as single dose by mass spectrometry. Format: ADME, organism-based. As to conditions: in vivo. In outline:
(§4)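 Urine was collected through 336 h after a 1500 mg [14C] i.v. 1-h infusion to six men. Samples were pooled by weight (0–120 h per subject; 120–336 h composite) and centrifuged. Profiling used HPLC (Atlantis T3, ammonium acetate pH 4.5/methanol, 30°C) with fraction radioactivity counting. Identity came from Orbitrap positive-ion accurate mass. Values were given as % dose, corrected for recovery.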

Data set [19] in a line: Drug metabolism in cynomolgus monkey lung S9 fraction assessed as (S)-3-(3-(aminomethyl)-1-hydroxy-1,3-dihydrobenzo[c][1,2]oxaborol-7-yloxy)propanoicacid formation at 50 to 500 uM after 3 hrs by liquid scintillation counting in presence of NADPH regeneration system. Format: ADME, Macaca fascicularis. The following applies: s9, 3 h.
In data set [20] the test system is Blood. As to the kind of experiment: AUC (0 to infinity) in healthy human whole blood assessed as radioactivity at 1500 mg, iv infusion for 1 hr as single dose. It is filed as ADME, organism-based. The arrangement: dose 1500 mg, route intravenous, time infinity. The following applies: in vivo. In outline:
as §3

The nature of data set [21]: Drug metabolism in healthy human urine assessed as 2-(2-amino-1-hydroxyethyl)-6-(3-hydroxypropoxy)phenol formation at 1500 mg, iv infusion for 1 hr as single dose by mass spectrometry. The following applies: in vivo. It is filed as ADME, organism-based. The method in brief:
as §4

Data set [22] can be described thus: Drug recovery in healthy human feces at 1500 mg, iv infusion for 1 hr as single dose after 264 hrs. As to conditions: faeces, read-out: Drug recovery. It is filed as ADME, organism-based.
Data set [23] can be described thus: Drug metabolism in cynomolgus monkey liver S9 fraction assessed as (S)-3-(3-(aminomethyl)-1-hydroxy-1,3-dihydrobenzo[c][1,2]oxaborol-7-yloxy)propanoicacid formation at 50 to 500 uM after 3 hrs by liquid scintillation counting in presence of NAD+ and ADH inhibitor 4-MP. The following applies: s9, 3 h. It is filed as ADME, subcellular, Macaca fascicularis. In outline: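 NAD+ (7.5 mM) incubations of [14C]GSK2251052 with 4 mg/ml monkey liver cytosol or liver S9 in pyrophosphate buffer included 4-MP at 0.6 mM final. Incubations ran in triplicate at 37°C. Extracts were counted by LSC and pooled for radio-HPLC.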

One may read the AUC as the area under the concentration-time curve, a measure of exposure.

Take `Cl.N[14CH2][C@H]1OB(O)c2c(OCCCO)cccc21`: the dose excreted at 144 h in data set [1] amounted to 92.6%. Further, the dose excreted at 24 h in [2] was found to be 51.2%. In addition, the values for the dose excreted at 216 h in data set [3] and in data set [14] were 7.6% and 95.8%, respectively. The dose excreted at 72 h in [4] came to 76.9%. For the same molecule, the Drug metabolism result in data set [5], in [8], in data set [11], in [15], in data set [19] and in data set [23] was “metabolite_not_detected” each time. Further, the dose excreted at 288 h in [6] came out at 97.4%. Besides, in data set [7], the t1/2 stood at 14.3 h. The AUCt in [9] was determined as 191 µg·h/mL. In data set [10], the dose excreted at 336 h was determined as 90.5%. The dose excreted at 120 h in [12] was 83.4%. Also, the dose excreted at 48 h in [13] was found to be 70.5%. Further, the Activity result in data set [16] is given as “Non-toxic”. In addition, in [17], the dose excreted at 240 h was 96.4%. Moreover, the Drug recovery entry in [18] and in data set [21] was “metabolite_detected” throughout. Besides, in data set [20], the AUC came out at 193 µg·h/mL. Besides, the dose excreted at 264 h in data set [22] is 7.6%.
